# Experimental data from ChEMBL document CHEMBL4602720, “Degradation versus Inhibition: Development of Proteolysis-Targeting Chimeras for Overcoming Statin-Induced Compensatory Upregulation of 3-Hydroxy-3-methylglutaryl Coenzyme A Reductase” (J Med Chem, 2020).
# Active and inactive are the calls of the source. No cut-off for these calls is given here.
# Key:
# [1] = target: T1, Protein cereblon/3-hydroxy-3-methylglutaryl-coenzyme A reductase (Cricetulus griseus) (UniProt P00347+G3H338); assay: Protac activity at CRBN/HMGCR in Insig-1/Insig-2 deficient Chinese hamster SRD15 cells assessed as HMGCR level at 0.03 uM after 16 hrs by immunoblotting analysis (reference value: 1)
# Method in brief: (§1)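 Dose-response in SRD15 cells in Medium A with 5% FBS, 16 h treatment, DMSO final 0.1% or lower. RIPA lysates immunoblotted for HMGCR. HMGCR densitometry normalized to actin, with the DMSO group set to 1. Three repeats. DC50 is taken from a dose-response fit of the semi-quantitative blots, mean of 3 independent experiments.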
# [2] = target: T1, Protein cereblon/3-hydroxy-3-methylglutaryl-coenzyme A reductase (Cricetulus griseus); assay: Protac activity at CRBN/HMGCR in Insig-1/Insig-2 deficient Chinese hamster SRD15 cells assessed as HMGCR level at 0.1 uM after 16 hrs by immunoblotting analysis (reference value: 1); method in brief: as §1
# Target sequence in this assay (G3H338 1-445 partner): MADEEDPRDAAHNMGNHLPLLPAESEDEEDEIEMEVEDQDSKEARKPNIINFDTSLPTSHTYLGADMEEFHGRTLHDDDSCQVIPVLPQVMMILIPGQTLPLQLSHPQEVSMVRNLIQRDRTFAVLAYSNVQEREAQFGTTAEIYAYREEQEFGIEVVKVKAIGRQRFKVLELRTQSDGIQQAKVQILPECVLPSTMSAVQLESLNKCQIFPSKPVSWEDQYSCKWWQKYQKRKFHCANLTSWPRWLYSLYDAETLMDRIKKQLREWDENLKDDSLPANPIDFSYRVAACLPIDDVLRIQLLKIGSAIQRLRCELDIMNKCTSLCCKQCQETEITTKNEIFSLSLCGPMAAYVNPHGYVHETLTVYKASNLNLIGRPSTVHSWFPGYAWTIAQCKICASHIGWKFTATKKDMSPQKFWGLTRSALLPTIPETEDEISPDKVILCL
# Target sequence in this assay (P00347 whole entry): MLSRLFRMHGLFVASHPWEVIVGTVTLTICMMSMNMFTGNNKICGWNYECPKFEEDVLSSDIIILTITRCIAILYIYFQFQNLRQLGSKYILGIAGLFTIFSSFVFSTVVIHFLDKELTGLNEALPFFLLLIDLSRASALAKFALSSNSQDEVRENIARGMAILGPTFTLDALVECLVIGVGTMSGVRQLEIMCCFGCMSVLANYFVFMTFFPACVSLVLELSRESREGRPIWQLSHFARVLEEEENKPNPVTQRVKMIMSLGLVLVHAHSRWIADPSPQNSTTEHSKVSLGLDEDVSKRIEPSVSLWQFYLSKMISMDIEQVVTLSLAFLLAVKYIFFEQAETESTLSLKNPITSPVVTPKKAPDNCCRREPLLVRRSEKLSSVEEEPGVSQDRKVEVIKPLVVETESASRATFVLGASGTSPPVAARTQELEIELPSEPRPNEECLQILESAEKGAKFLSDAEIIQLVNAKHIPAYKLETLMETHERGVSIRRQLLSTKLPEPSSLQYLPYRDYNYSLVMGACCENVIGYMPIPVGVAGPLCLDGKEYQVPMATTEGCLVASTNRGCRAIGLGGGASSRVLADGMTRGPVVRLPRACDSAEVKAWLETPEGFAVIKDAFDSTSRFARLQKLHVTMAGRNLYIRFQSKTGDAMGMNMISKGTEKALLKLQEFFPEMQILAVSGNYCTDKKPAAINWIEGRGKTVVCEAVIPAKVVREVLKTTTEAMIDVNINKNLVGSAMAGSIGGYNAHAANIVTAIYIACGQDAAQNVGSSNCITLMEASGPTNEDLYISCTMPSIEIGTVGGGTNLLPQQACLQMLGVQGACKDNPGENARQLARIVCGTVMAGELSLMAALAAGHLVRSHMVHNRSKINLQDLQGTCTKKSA
# [3] = target: T1, Protein cereblon/3-hydroxy-3-methylglutaryl-coenzyme A reductase (Cricetulus griseus); assay: Protac activity at CRBN/HMGCR in Insig-1/Insig-2 deficient Chinese hamster SRD15 cells assessed as HMGCR level at 1 uM after 16 hrs in presence of 0.3 uM atorvastatin by immunoblotting analysis (reference value: 1)
# Target sequence in this assay (G3H338 1-445 partner): as the sequence (G3H338 1-445 partner) above
# Target sequence in this assay (P00347 whole entry): as the sequence (P00347 whole entry) above
# [4] = target: T2, Protein cereblon/3-hydroxy-3-methylglutaryl-coenzyme A reductase (Homo sapiens) (UniProt P04035+Q96SW2); assay: Protac activity at human Flag-tagged CRBN/T7-tagged HMGCR transfected in Insig-1/Insig-2 deficient Chinese hamster SRD15 cells assessed as induction of HMGCR degradation at 0.01 to 1 uM after 16 hrs by immunoblotting analysis
# T2 sequence (P04035 whole entry, looked up): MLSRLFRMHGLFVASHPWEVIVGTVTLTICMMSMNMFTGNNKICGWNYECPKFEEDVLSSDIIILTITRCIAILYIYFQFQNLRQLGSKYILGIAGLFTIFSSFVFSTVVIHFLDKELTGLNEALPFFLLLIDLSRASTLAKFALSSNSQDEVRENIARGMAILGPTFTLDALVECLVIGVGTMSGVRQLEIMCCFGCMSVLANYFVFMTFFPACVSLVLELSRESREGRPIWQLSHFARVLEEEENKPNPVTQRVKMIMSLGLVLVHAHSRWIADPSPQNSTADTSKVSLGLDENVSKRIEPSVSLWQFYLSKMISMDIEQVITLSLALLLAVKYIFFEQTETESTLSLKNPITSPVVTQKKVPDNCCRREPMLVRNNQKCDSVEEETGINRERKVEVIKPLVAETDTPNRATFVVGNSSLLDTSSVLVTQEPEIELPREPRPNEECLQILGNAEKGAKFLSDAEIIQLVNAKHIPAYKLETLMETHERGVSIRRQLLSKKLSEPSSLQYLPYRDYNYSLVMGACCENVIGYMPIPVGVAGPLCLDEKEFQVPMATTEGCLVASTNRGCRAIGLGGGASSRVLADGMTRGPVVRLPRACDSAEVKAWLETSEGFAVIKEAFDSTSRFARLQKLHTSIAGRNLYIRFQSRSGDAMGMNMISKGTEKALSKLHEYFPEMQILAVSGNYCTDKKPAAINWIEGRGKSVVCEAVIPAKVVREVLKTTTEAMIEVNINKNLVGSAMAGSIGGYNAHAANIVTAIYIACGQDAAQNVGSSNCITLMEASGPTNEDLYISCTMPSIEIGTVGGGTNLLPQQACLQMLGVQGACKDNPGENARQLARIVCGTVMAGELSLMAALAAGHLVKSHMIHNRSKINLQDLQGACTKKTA
# T2 sequence (Q96SW2 whole entry, looked up): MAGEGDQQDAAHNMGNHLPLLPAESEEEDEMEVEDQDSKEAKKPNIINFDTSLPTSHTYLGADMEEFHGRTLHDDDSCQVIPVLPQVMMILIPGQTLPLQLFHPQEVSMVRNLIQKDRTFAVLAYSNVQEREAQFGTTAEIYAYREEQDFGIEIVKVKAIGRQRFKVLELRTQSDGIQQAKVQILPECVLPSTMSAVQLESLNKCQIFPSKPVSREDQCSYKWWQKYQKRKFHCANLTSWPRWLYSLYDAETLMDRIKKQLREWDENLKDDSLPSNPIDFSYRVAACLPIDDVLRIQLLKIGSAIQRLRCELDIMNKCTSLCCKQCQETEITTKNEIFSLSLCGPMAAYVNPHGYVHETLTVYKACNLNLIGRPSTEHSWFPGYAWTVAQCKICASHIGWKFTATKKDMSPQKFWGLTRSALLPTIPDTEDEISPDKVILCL
# Method in brief: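 SRD15 cells co-transfected with T7-HMGCR and Flag-CRBN (wild type or YW/AA mutant), then treated with DMSO or 1 μM compound for 16 h; transfected HMGCR measured by immunoblotting.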
# [5] = target: T1, Protein cereblon/3-hydroxy-3-methylglutaryl-coenzyme A reductase (Cricetulus griseus); assay: Protac activity at CRBN/HMGCR in 5'-GCAAGGCAGUGUAUAUUAU-3' siRNA transfected in Insig-1/Insig-2 deficient Chinese hamster SRD15 cells assessed as induction of HMGCR degradation at 1 uM after 16 hrs by immunoblotting analysis
# Method in brief: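 SRD15 cells (Insig-1/Insig-2-deficient CHO-7) in Medium A with 5% FBS at 37 °C, 5% CO2; transfected with negative-control or Crbn-targeting siRNA duplexes for 48 h, then given 1 μM degrader for 16 h. HMGCR by SDS-PAGE immunoblot of RIPA lysates. Knockdown efficiency checked by qRT-PCR against hamster GAPDH, comparative CT method. n = 3 independent experiments.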
# [6] = target: T1, Protein cereblon/3-hydroxy-3-methylglutaryl-coenzyme A reductase (Cricetulus griseus); assay: Protac activity at CRBN/HMGCR in Insig-1/Insig-2 deficient Chinese hamster SRD15 cells assessed as increase in ubiquitination level of HMGCR at 1 uM incubated for 4 hrs in presence of MG132 by Western blot analysis
# Method in brief: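 SRD15 cells given DMSO or 1 μM degrader together with 10 μM MG132 for 4 h. Lysates probed by immunoblot with P4D1 anti-ubiquitin antibody for high-molecular-weight HMGCR smears.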
# [7] = target: T2, Protein cereblon/3-hydroxy-3-methylglutaryl-coenzyme A reductase (Homo sapiens); assay: Protac activity at human Flag-tagged CRBN/Myc-tagged HMGCR expressed in HEK293T cells assessed as induction of HMGCR immunoprecipitation at 1 uM preincubated for 16 hrs followed by MG132 addition addition and measured after 5 hrs in presence of MG132 by Western blot analysis; type: cell-based; conditions: HEK-293T
# [8] = target: T2, Protein cereblon/3-hydroxy-3-methylglutaryl-coenzyme A reductase (Homo sapiens); assay: Protac activity at human Flag-tagged CRBN/Myc-tagged HMGCR expressed in HEK293T cells assessed as induction of HMGCR immunoprecipitation 1 uM preincubated for 16 hrs followed by atorvastatin addition addition and measured after 5 hrs in presence of MG132 by Western blot analysis; type: cell-based; conditions: HEK-293T
# [9] = target: T2, Protein cereblon/3-hydroxy-3-methylglutaryl-coenzyme A reductase (Homo sapiens); assay: Protac activity at human Flag-tagged CRBN/T7-tagged HMGCR expressed in Chinese hamster SRD15 cells transfected with HA-tagged ubiquitin assessed as increase in HMGCR immunoprecipitation 1 uM preincubated for 16 hrs followed by MG132 addition addition and measured after 5 hrs by Western blot analysis; type: cell-based
# [10] = target: T2, Protein cereblon/3-hydroxy-3-methylglutaryl-coenzyme A reductase (Homo sapiens); assay: Protac activity at CRBN/HMGCR in human Huh7 cells assessed as induction of HMGCR degradation at 0.01 to 1 uM after 16 hrs by Western blot analysis; type: cell-based; conditions: Huh-7
# [11] = target: T3, Sterol regulatory element-binding protein 2 (Mus musculus) (UniProt Q3U1N2); assay: Activation of SREBP2 pathway in mouse primary hepatocytes assessed as increase in LDLR mRNA expression at 0.3 to 1 uM afer 16 hrs by quantitative real-time PCR analysis; type: cell-based
# T3 sequence (whole entry): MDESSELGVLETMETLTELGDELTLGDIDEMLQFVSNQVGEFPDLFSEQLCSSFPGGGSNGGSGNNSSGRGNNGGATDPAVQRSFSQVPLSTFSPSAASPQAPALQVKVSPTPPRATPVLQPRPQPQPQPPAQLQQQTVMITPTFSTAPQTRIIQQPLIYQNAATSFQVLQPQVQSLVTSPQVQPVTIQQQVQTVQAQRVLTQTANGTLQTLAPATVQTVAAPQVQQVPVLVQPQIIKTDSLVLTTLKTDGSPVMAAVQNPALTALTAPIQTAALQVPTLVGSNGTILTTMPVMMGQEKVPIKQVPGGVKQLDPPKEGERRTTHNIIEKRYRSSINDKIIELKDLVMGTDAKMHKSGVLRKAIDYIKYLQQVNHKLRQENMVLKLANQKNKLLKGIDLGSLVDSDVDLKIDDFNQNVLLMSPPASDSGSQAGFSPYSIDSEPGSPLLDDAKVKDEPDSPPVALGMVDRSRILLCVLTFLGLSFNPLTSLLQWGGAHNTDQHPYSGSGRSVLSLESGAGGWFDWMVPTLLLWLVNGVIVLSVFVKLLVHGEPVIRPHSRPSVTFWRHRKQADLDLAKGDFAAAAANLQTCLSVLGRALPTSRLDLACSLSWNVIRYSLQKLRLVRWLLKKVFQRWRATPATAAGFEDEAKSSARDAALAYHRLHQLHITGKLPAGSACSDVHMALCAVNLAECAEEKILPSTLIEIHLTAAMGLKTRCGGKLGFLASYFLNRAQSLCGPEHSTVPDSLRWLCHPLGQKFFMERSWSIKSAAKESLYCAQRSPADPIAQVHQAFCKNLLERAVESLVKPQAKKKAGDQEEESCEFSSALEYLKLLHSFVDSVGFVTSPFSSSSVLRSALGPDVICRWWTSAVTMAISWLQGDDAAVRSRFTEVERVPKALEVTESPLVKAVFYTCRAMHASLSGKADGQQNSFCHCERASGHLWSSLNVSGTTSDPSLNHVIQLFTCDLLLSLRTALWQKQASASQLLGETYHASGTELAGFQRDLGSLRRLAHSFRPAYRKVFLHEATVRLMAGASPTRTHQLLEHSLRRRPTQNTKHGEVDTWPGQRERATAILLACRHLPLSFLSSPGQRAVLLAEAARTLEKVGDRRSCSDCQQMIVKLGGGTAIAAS
# [12] = target: T1, Protein cereblon/3-hydroxy-3-methylglutaryl-coenzyme A reductase (Cricetulus griseus); assay: Protac activity at CRBN/HMGCR in Insig-1/Insig-2 deficient Chinese hamster SRD15 cells assessed as HMGCR level at 1 uM after 16 hrs by immunoblotting analysis relative to control; method in brief: as §1
# Target sequence in this assay (G3H338 1-445 partner): as the sequence (G3H338 1-445 partner) above
# Target sequence in this assay (P00347 whole entry): as the sequence (P00347 whole entry) above
structure (smiles),measurement,setting,value
CC(C)c1c(C(=O)Nc2ccccc2)c(-c2cccc(OCCCc3cn(CCOCCOCCOCCOCCNc4cccc5c4C(=O)N(C4CCC(=O)NC4=O)C5=O)nn3)c2)c(-c2ccc(F)cc2)n1CC[C@@H](O)C[C@@H](O)CC(=O)O (some centres not stated),fold change (FC),[1],0.6
same,fold change (FC),[2],0.6
same,fold change (FC),[3],1
same,Activity,[4],Active
same,Activity,[5],inactive
same,Activity,[6],Active
same,Activity,[7],Active
same,Activity,[8],inactive
same,Activity,[9],Active
same,Activity,[10],Active
same,Activity,[11],Active
same,Activity,[12],50%
